In the data set the test system is MS2 coat protein. The experiment in a line: apparent Kd, MS2 coat protein; higher = weaker binding; RNA-MaP array; FMN 200 µM where present. The procedure, abridged: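 The apparent Kd comes from binding curves fitted cluster by cluster, filtered, and summarised as a median. Those curves followed SNAP-549-labelled MS2 coat protein from 0.7 or 1.5 nM, doubling to 3 µM, on Illumina sequencing-chip clusters where stalled E. coli RNA polymerase had transcribed the designs, without and then with constant ligand. The buffer was 100 mM Tris-HCl pH 7.5, 80 mM KCl, 4 mM MgCl2, BSA, DTT, yeast tRNA and Tween-20, and green signal was normalised to red-channel RNA signal and control-cluster median Fmax.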

[1] abbreviates: designed as: OFF switch for flavin mononucleotide, no ligand.
Setting [2] is: ligand present: flavin mononucleotide, designed as: OFF switch for flavin mononucleotide.
The mark [3] stands for this setting: designed as: ON switch for flavin mononucleotide, no ligand.
The mark [4] stands for this setting: ligand present: flavin mononucleotide, designed as: ON switch for flavin mononucleotide.

As usually defined, the apparent Kd is a dissociation constant that holds for the conditions of the assay.

In the case of “AAAUUCAGAGGAUAUGCGCAUAGAUAAGACUUUUUUUCUUAACAUGAGGAUCACCCAUGUAGAAGGCUGUAAUA”, the “apparent Kd” value by setting is: under setting [1], 0.0184 µM; under setting [2], 0.0167 µM.
In the case of “GGUGGCGACGAGAAGGUUCACACAUGAGGAUCACCCAUGUAUGACAUGAGGAUCACCCAUGUAAGGGAGGAUAUUGGAUUUACC”, the “apparent Kd” value runs as follows: under setting [1], 0.0928 µM; under setting [2], 0.0914 µM.
Consider “CAGUUCUGAGGAUAUCCAUCCUCCUACAUGAGGAUCACCCAUGUUUCCCUCUGGGUUUUCGGAGAAGGCAGUUAUU”, for which the “apparent Kd” value was 0.321 µM under setting [1] and 0.556 µM under setting [2].
With “UUUAUACAUGAGGAUCACCCAUGUCAACAAAGUCGAGGAUAUGGGCAUAUUAUCUUAUUUCCAGAAGGCGAAUUCU”, the “apparent Kd” value was found to be 0.233 µM under setting [3] and 0.0733 µM under setting [4].
In the case of “CUUUUGUGAGGAUAUCAGUAGUAAAAAAAUAAAAUUACUACUUAGAAGGCACAUGAGGAUCACCCAUGUUCCUC”, the “apparent Kd” value by setting is: under setting [1], 0.0234 µM; under setting [2], 0.053 µM.
Regarding “GGUCCGAGUGUGAGGAUAUGCUGGUCCUUGGAUCAGCAGAAGGCACAUGAGGAUCACCCAUGUGGAGACGGACC”, the “apparent Kd” value is 0.206 µM under setting [1] and 0.538 µM under setting [2].
Regarding “AACAACCUAGGAUAUACAUGAGGAUCACCCAUGUUACUACUGGGUAAUCCCAAUUCGAGUAGAAGGAGGAUCAA”, the “apparent Kd” value by setting is: under setting [1], 0.0477 µM; under setting [2], 0.087 µM.
In the case of “CGCUACUACCAGAAGGACAUGAGGAUCACCCAUGUAGGAUAUGGGUUACAAGUUCCUGUGUAAAGAAACUACGCUACGUAUGCG”, the “apparent Kd” value reads like this: under setting [3], 0.715 µM; under setting [4], 0.0317 µM.
Regarding “CACCGUAACUGAGGAUAUCAAACAUGAGGAUCACCCAUGUAAUAAAUGAGAAUUUCGAAUGUACCUGAGAAGGCAGAAACCGGC”, the “apparent Kd” value is, setting by setting: under setting [1], 0.038 µM; under setting [2], 0.0483 µM.
In the same order, the values of “GGGCGUGAAGGAUAUACAUGAGGAUCACCCAUGUGGGAGGAGAGUGGUGAGGAGGCUGGUAGAAGGUCAGGAGG” are 0.0391 µM and 0.0329 µM.
For “GGUGGACAUGAGGAUCACCCAUGUGAGGAUAUCGGCCGGCUCGUGGUGGCUGGCUUCUCGAGAAGGCGCAUAGU”, the “apparent Kd” value was found to be 0.0694 µM under setting [1] and 0.118 µM under setting [2].
As to “ACAUGUUAUGUAGGAUAUUAUACACAUGAGGAUCACCCAUGUAACCGGAGGCUUUACUAUGAGUAUGAGAAGGGUAUGAACAUG”, the “apparent Kd” value runs as follows: under setting [1], 0.138 µM; under setting [2], 0.145 µM.
With “ACGUAUCAUGUAGGAUAUGGCCCAGGAACUUGGUCAGAAGGACAUGAGGAUCACCCAUGUAGAGUAUGUUAGGAUGACGUAUGC”, the “apparent Kd” value under setting [1] was 0.0929 µM and the “apparent Kd” value under setting [2] is 0.173 µM.
With “GGAUAGGACAGAGGAUAUACGUGCUAGAGAUCCUAGCAAAAUUUCCUCACAUGAGGAUCACCCAUGUAGAAGGCUGUCCUAUCG”, the “apparent Kd” value came out at 0.0155 µM under setting [1] and 0.417 µM under setting [2].
As to “GUAGAGAUUACAUGAGGAUCACCCAUGUCAGAACGGGUAAUCAGAAGGUAUUAUUAGAGAGAGGGUAAGGAUAUGAUUUUUUAU”, the “apparent Kd” value was 0.634 µM under setting [3] and 0.438 µM under setting [4].
“UAUUUUAACUAAGGAUAUCUAUAUUAUUUUGAAACAUGAGGAUCACCCAUGUUCAUGGGAUUAUAAGAGAAGGUAGAUGAAUAA”: the “apparent Kd” value was determined as 0.0275 µM under setting [3] and 0.0117 µM under setting [4].
With “GCGUAAAAUGUAGGAUAUGACACAGGAAACUGGUCAGAAGGACAUGAGGAUCACCCAUGUAAAAUGUUCAAGAAUAACUCAUGC”, under setting [2], the “apparent Kd” value amounted to 0.172 µM.
For “CAGCCCUGAGGAUAUCCAUCCUUGUACAUGAGGAUCACCCAUGUUCUCCUCUGGGCUUUGGGAGAAGGCAGGUAUC”, the “apparent Kd” value reads like this: under setting [1], 0.0596 µM; under setting [2], 0.0587 µM.
As to “UGCUGUGUCAGAGGAUAUACUCUAAUAAUCCAUUGCAAAUAGCGAUGGACAUGAGGAUCACCCAUGUAGAAGGCUGUCACAGCA”, the “apparent Kd” value was 0.0736 µM under setting [1] and 0.14 µM under setting [2].
As to “CGUUCGUGAGGAUAUUGUGGAAUUGACAUGAGGAUCACCCAUGUGGCCAUUGUCGACUCGCAAGAAGGCAUAGAUU”, the “apparent Kd” value by setting is: under setting [1], 0.0542 µM; under setting [2], 0.189 µM.
For the sequence “UUAAUUAUACAAGGAUAUCUAUCCUUAUCAAGACUUACAUGAGGAUCACCCAUGUUAAUAUAAUUAGAGAAGGUGUAAAUACAG”, the “apparent Kd” value under setting [3] was found to be 0.0174 µM and the “apparent Kd” value under setting [4] was determined as 0.0241 µM.
Take “UUUGUAUAGGUAGGAUAUACUUUCAAUUUUUUUUUCCUUACAUGAGGAUCACCCAUGUUUACAUUGUAGAAGGACCUCAUUGUU”: the “apparent Kd” value under setting [1] was 0.25 µM and the “apparent Kd” value under setting [2] is 0.326 µM.
For the sequence “UCGGACGUCGUAGGAUAUGUAGGAUAUUCCUACAUGAGGAUCACCCAUGUUGACAUGGAAGAAGGACAGAAGGACGAUGUCCAU”, the “apparent Kd” value is, setting by setting: under setting [3], 0.192 µM; under setting [4], 0.0047 µM.
For the sequence “AAAAAAAAAAGCUAGGAUAUCCAAAAAAAAACAUGAGGAUCACCCAUGUAAAAAAAAAAAAAAUGGGAGAAGGAGCAAAAAAAAAA”, the “apparent Kd” value reads like this: under setting [3], 0.0524 µM; under setting [4], 0.0269 µM.
With “GUCGCUAGAGGAUAUACAAUGGUAUAUGAUCCUAGUGACAUACAUGAGGAUCACCCAUGUAGAAGGCUAGUAUU”, the “apparent Kd” value runs as follows: under setting [1], 0.0235 µM; under setting [2], 0.019 µM.
Turning to “UCGCGGGAGCAGAAGGGAUAGGCCUAUUGUCGUGGAGUCUAAACUUAACAUGAGGAUCACCCAUGUCAGGAUAUGCCCACGCGA”, the “apparent Kd” value is, setting by setting: under setting [1], 0.00989 µM; under setting [2], 0.0105 µM.
Turning to “GUCAGCUCGUGAGGAUAUACAAGACUGCUUCGGCAGUGUAUUAAGAUCACAUGAGGAUCACCCAUGUAGAAGGCACGAGCUGAU”, the “apparent Kd” value under setting [1] amounted to 0.00812 µM and the “apparent Kd” value under setting [2] turned out to be 0.0796 µM.
As for “CCUUUUGUAUAAGGAUAUGUAACAAGGUGUAGGCUGGUAGGACUUGCGCUUACAGAAGGUAUACAUGAGGAUCACCCAUGUCGA”, the “apparent Kd” value runs as follows: under setting [1], 0.0222 µM; under setting [2], 0.107 µM.
Take “UGGAGGUCAGGAUAUGCAUGGCGGGACUUGCGUCGUGGCGUGCAGAAGGGACAUGAGGAUCACCCAUGUGGAGC”: the “apparent Kd” value was found to be 0.0645 µM under setting [1] and 0.0837 µM under setting [2].
For the sequence “GGUACCAUCACAGGAUAUGCUUUUCUUUGGGAAGCAGAAGGGUGUAACAUGAGGAUCACCCAUGUGGUGCCAGGGCGUUAGCCC”, the “apparent Kd” value is 0.188 µM under setting [3] and 0.0168 µM under setting [4].
With “AGCAUGUGAGGAUAUGCGGACUCCGGUAAAUCUGAAGUCCAGUAGAAGGCACAUGAGGAUCACCCAUGUGAGAU”, the “apparent Kd” value was determined as 0.043 µM under setting [1] and 0.11 µM under setting [2].
“GAUUGUUUUUAGAAGGUGCCGGCGAGAGCCGCAACAUGAGGAUCACCCAUGUGUCGGUGACGACGCAAGGAUAUGGAGGUGGUU”: the “apparent Kd” value is, setting by setting: under setting [3], 0.217 µM; under setting [4], 0.108 µM.
In the case of “CUCGAGUGAGGAUAUAUACUUCCAUCAUUUGAGAGAGAAGUAUAGAAGGCACAUGAGGAUCACCCAUGUAUAAA”, the “apparent Kd” value was found to be 0.0475 µM under setting [1] and 0.0697 µM under setting [2].
With “AUGUGUCUUCGCGUCCUGCCCGGACAUGAGGAUCACCCAUGUAGAAGGCGGUGGCAAUGCUAGACCGAGGAUAUACAUGCAAAC”, the “apparent Kd” value by setting is: under setting [1], 0.0178 µM; under setting [2], 0.0513 µM.
Regarding “GCCAACUUAUGAGGAUAUGGCACCUUAUUGGUGCCAGAAGGCAUGUCUAUUGACAUGAGGAUCACCCAUGUAUUAUAGUUGGCA”, the “apparent Kd” value under setting [3] is 0.715 µM and the “apparent Kd” value under setting [4] was 0.159 µM.
As to “AACCAGUUGGUAGGAUAUGGUGCAGUGCUCGUACCAGAAGGACCAACAUGAGGAUCACCCAUGUUGGAAAGUCAACAUUAAUGA”, the “apparent Kd” value under setting [1] stood at 0.00623 µM and the “apparent Kd” value under setting [2] came out at 0.0164 µM.
In the same order, the values of “AAGAAGUCAGGAUAUCCUGCUCGUCACUUGCGUGAUGAGUAGGAGAAGGGACAUGAGGAUCACCCAUGUAAAGC” are 0.0464 µM and 0.0431 µM.
With “UUAUAAAGAGUGAGGAUAUGCUGGUCCUUGGAUCAGCAGAAGGCACAUGAGGAUCACCCAUGUAAAAUAAUAUU”, the “apparent Kd” value is 0.0284 µM under setting [1] and 0.0413 µM under setting [2].
As for “AUAUAGAUGGUCAGGAUAUGCUAGUGGUAACAGUAGCAGAAGGGACAUGAGGAUCACCCAUGUGGAUACUGCGC”, the “apparent Kd” value is, setting by setting: under setting [1], 0.0254 µM; under setting [2], 0.0859 µM.
“ACAUACAUUCGAGGAUAUCGGUGAACAAAUUAACGAGAAGGCGAUAAAAUUUUUAAUCUUAUGAACAUGAGGAUCACCCAUGUA”: the “apparent Kd” value reads like this: under setting [3], 0.0213 µM; under setting [4], 0.0185 µM.
Turning to “GAAAAGUCAGGAUAUGCAGAUAAAAAAACGAAAAAAAAUCUGCAGAAGGGACAUGAGGAUCACCCAUGUAAAAG”, the “apparent Kd” value runs as follows: under setting [1], 0.0353 µM; under setting [2], 0.0746 µM.
As to “AGAUGGCGAGGAUAUACAUGAGGAUCACCCAUGUGAGAGAAAAGAGUGAGGAAGAAAAGUAGAAGGCGCUGUCA”, the “apparent Kd” value reads like this: under setting [1], 0.0806 µM; under setting [2], 0.13 µM.
As to “AAAAAACAUGAGGAUCACCCAUGUCAGGAUAUUCGAAAAAAAAAAAAAAAAAAAAAAAGGAGAAGGGACGAAAA”, the “apparent Kd” value under setting [1] turned out to be 0.0601 µM and the “apparent Kd” value under setting [2] turned out to be 0.05 µM.
Turning to “AGCGUGUGAGGAUAUGCGGACUCCGGUAAAUCUGGAGUCCAGUAGAAGGCACAUGAGGAUCACCCAUGUGAGAU”, the “apparent Kd” value runs as follows: under setting [1], 0.0358 µM; under setting [2], 0.124 µM.
As for “UAGAAUCGAGGAUAUACAUGAGGAUCACCCAUGUGUGGCCAUACUGUGUGGUCGUCAGGUAGAAGGCGAUUAUA”, the “apparent Kd” value is 0.0723 µM under setting [1] and 0.0226 µM under setting [2].
For “UUGUUGUGAGGAUAUCCAAUAUAUGACAUGAGGAUCACCCAUGUUUCCACUCGUACCUCCGGAGAAGGCACUUAGU”, the “apparent Kd” value under setting [1] turned out to be 0.0292 µM and the “apparent Kd” value under setting [2] is 0.0279 µM.
In the same order, the values of “GCUGGUCGAGGAUAUGCAAUCGUGCUUCGGCACGUAAGAUCACAUGAGGAUCACCCAUGUAGAAGGCGACCAGC” are 0.0195 µM and 0.074 µM.
As for “GUGUGAUUAAGAGGAUAUAUACAACAUGAGGAUCACCCAUGUACCCGUGUAGUAGAAGGUUUGUUUUUAUAUAAUAAUAUAAUU”, the “apparent Kd” value came to 0.0293 µM under setting [3] and 0.0279 µM under setting [4].
